Assay results from different studies.
Protocols differ between the studies behind these lines.
Target: Cholinesterase (BCHE, Equus caballus, UniProt P81908)
Observed: enzyme activity
Mode: inhibitor

Compound | method | IC50
C#CCNc1nc(NCCCCC2CCN(Cc3ccccc3)CC2)c(C#N)cc1C#N | Ellman | 0.511 µM
CC=C1[C@H]2C=C(C)C[C@]1(N)c1ccc(OC)nc1C2 | Ellman | 904 µM
C#CCN(C)c1nc(NCCCCC2CCN(Cc3ccccc3)CC2)c(C#N)c(-c2ccccc2)c1C#N | Ellman | 0.22 µM
CCOc1ccc(C=NNC(=S)NCC(=O)c2ccc(-c3ccccc3)cc2)cc1 | Ellman | 501 µM
CC=C1[C@H]2C=C(C)C[C@]1(N)c1cc(C)c(=O)[nH]c1C2 | Ellman | 486 µM
O=C(NCCCNc1c2c(nc3ccccc13)CCCC2)c1ccccc1O | Ellman | 0.129 µM
CC(=O)N1CCN(c2nccc(NCCc3ccccc3)n2)CC1 |  | > 100 µM
CCOc1ccc(C=NNC(=S)NCC(=O)c2cccc(C)c2)cc1 | Ellman | 300 µM
CC=C1[C@H]2C=C(C)C[C@]1(N)c1cc(CC)c(=O)[nH]c1C2 | Ellman | 60.4 µM
CC(C)(C)OC(=O)N1CCN(c2nccc(NCc3ccccc3)n2)CC1 |  | > 100 µM
CCOc1ccc(C=NNC(=S)NCC(=O)c2ccc(Cl)cc2Cl)cc1 | Ellman | 331 µM
